# Results of several laboratories.
# Lines come from different studies, so protocols differ.
# Action: inhibitor
# MET: Hepatocyte growth factor receptor (MET, Homo sapiens, UniProt P08581)
Compound,target,effect on,technique,cells,concentration,inhibition [%]
CNC(=O)c1cc(Oc2ccc(NC(=O)Nc3ccc(Cl)c(C(F)(F)F)c3)cc2)ccn1,MET,enzyme activity,,,0.3 µM,-22
C=CC(=O)Nc1cc(Nc2nccc(Nc3cc(Cl)c(F)cc3C(C)(C)O)n2)c(OC)cc1N1CC[C@@H](N(C)C)C1,MET,enzyme activity,,,1 µM,30
COc1cc2ncnc(Nc3ccc(Oc4ccccc4)cc3C)c2cc1OC,MET,enzyme activity,,,1 µM,-1
CN(C)C1CCN(CC#Cc2nn(C3CCCC3)c3nc(NCc4ccccc4)ncc23)C1 (centres unmarked),MET,enzyme activity,FRET,,0.1 µM,6
COc1cc2nccc(Oc3ccc(NC(=O)c4c5n(n(-c6ccc(F)cc6)c4=O)CCCC5)cc3)c2cc1OC,MET,enzyme activity,,,0.1 µM,98
CNC(=O)c1cc2c(Oc3ccc(NC(=O)C4(C(=O)Nc5ccc(F)cc5)CC4)cc3)ccnc2cc1OC,"Hepatocyte growth factor receptor (MET, Homo sapiens, UniProt P08581, M1250T)",enzyme activity,radiometric,,1 µM,99
COc1cc2ncnc(Nc3ccc(Oc4ccccc4)c(C)c3C)c2cc1OC,MET,enzyme activity,,,1 µM,8
CCCS(=O)(=O)Nc1ccc(F)c(C(=O)c2c[nH]c3ncc(-c4ccc(Cl)cc4)cc23)c1F,MET,enzyme activity,,,1 µM,< 20
O=C(CSc1nc2nccnc2c(=O)n1CCc1ccccc1)Nc1nccs1,MET,enzyme activity,,,10 µM,-2
CC/C(=N\NC(=O)NCc1cccc(O)c1)c1ccc(O)c(C)c1O,MET,enzyme activity,,,0.1 µM,1.1
CNc1cc(Oc2cc(C(=O)Nc3cc(N4CCN(C)CC4)cc(C(F)(F)F)c3)ccc2C)ncn1,MET,target engagement in cells,chemoproteomics,Huh-7,1 µM,-18.4
